Published values of several laboratories.
Lines come from different studies, so protocols differ.

| SMILES | method | medium | time | pH | temperature | setting | solubility |
| --- | --- | --- | --- | --- | --- | --- | --- |
| O=c1c2ccc(Oc3ccc(OC(F)(F)F)cc3)cc2[nH]c2cc(F)c(Cl)cc12 | absorbance | aqueous buffer | 90 min | pH 7.4 | – | – | < 3.12 µM |
| Cc1ccc(N(C)c2ccc(NC(=O)CN(C)c3cc(F)ccc3N3CCCC3=O)cc2)cc1 | – | PBS | – | pH 7.4 | – | – | 6.3 µM |
| Cc1c(Cl)cccc1-c1ccc2c(c1)N(Cc1noc(C3CCC3)n1)C(=O)CO2 | – | PBS | 8 h | pH 7.4 | – | – | 100 µM |
| O=C(O)c1cc(-c2ccc(-n3ccnn3)cc2)cc(-n2cc(-c3ccc(C(F)(F)F)cc3)nn2)c1 | – | aqueous buffer | – | pH 4 | – | – | 0.74 µg/mL |
| O=c1c2c([nH]c3cc(Oc4ccc(OC(F)(F)F)cc4)ccc13)CCCC2 | absorbance | aqueous buffer | 90 min | pH 7.4 | – | – | 18.5 µM |
| O=C(Nc1ccc(OC(F)(F)F)cc1)N[C@H]1CC[C@H](Oc2ccc(C(=O)O)cc2)CC1 | – | simulated gastric fluid | 1 h | pH 1 | 37 °C | acidic | 0.0008 µg/mL |
| CC(C)(C)OC(=O)N1CCC(Oc2ccc3c(=O)c4c(F)cc(Cl)cc4[nH]c3c2)C1 (centres unmarked) | absorbance | aqueous buffer | 90 min | pH 7.4 | – | – | < 3.12 µM |
| OCc1ccc(-c2nn(Cc3ccccc3)c3ncccc23)o1 | – | aqueous buffer | 6 h | pH 7.4 | – | – | > 45 µg/mL |
| CNS(=O)(=O)c1ccc(Nc2ncc(C(F)(F)F)c(N3CCC[C@](C)(O)C3)n2)c(C)c1 | – | PBS | 2 h | pH 7.4 | – | – | 37 µM |
| O=C(O)c1cc(-c2ccc(-n3ccnn3)cc2)c2ccc(-c3ccc(C(F)(F)F)cc3)cc2c1 | – | aqueous buffer | – | pH 7.4 | – | – | 9.1 µg/mL |
| CN1CCN(c2cccc(-c3ccc4ncnc(Nc5ccc(Cl)c(Cl)c5)c4c3)c2)CC1 | – | aqueous buffer | – | pH 7.4 | 25 °C | – | < 1.7 µM |
| OCc1ccc(-c2nn(Cc3ccccn3)c3cccnc23)o1 | – | aqueous buffer | 6 h | pH 7.4 | – | – | > 30 µg/mL |
| Cc1cc(/C=C/C#N)cc(C)c1Nc1ccnc(Nc2ccc(C#N)cc2)n1 | – | water | 24 h | – | 37 °C | – | 0.2 µg/mL |
| NCc1ccc(-c2nn(Cc3ccncc3)c3ccccc23)o1 | – | aqueous buffer | 6 h | pH 7.4 | – | – | > 30 µg/mL |
| c1ccc(Oc2ccc(Nc3c4c(nc5ccccc35)CCC4)cc2)cc1 | nephelometry | aqueous buffer | 30 min | pH 6.5 | – | – | 1.6 to 3.1 µg/mL |
| CCOC(=O)C1=C(CN2CCC[C@@H]2C(=O)Nc2ccc(B(O)O)cc2)NC(c2nccs2)=N[C@H]1c1ccc(F)cc1Br | HPLC | aqueous buffer | – | pH 7.4 | – | – | 4.14 µg/mL |
| CCCCN(CCCC)CCCOc1ccc2c(=O)c3c([nH]c2c1)CCCC3 | absorbance | aqueous buffer | 90 min | pH 7.4 | – | – | > 500 µM |
| CN1CCN(c2cccc(-c3ccc4ncnc(Nc5ncco5)c4c3)c2)CC1 | – | aqueous buffer | – | pH 7.4 | 25 °C | – | 520 µM |
| Cc1ccc(Oc2ccc(NC(=O)CNc3ccccc3-n3cncn3)cc2)cc1 | – | PBS | – | pH 7.4 | – | – | 15 µM |
| CNS(=O)(=O)c1ccc(Nc2ncc3cc(Cl)c(=O)n(C4CCCC4)c3n2)c(C)c1 | – | PBS | 2 h | pH 7.4 | – | – | 0.3 µM |
| Clc1ccc(Nc2ncnc3ccc(-c4cccc(N5CCOCC5)c4)cc23)cc1Cl | – | aqueous buffer | – | pH 7.4 | 25 °C | – | 4 µM |
| Cc1ccc(C(C)(C)c2ccc(NC(=O)CN(C)c3ccccc3N3CCCC3=O)cc2)cc1 | – | PBS | – | pH 7.4 | – | – | 2.5 µM |

| SMILES | method | medium | time | pH | temperature | setting | solubility |
| --- | --- | --- | --- | --- | --- | --- | --- |
| CN1CCC(Nc2ncnc3ccc(-c4cccc(N5CCOCC5)c4)cc23)CC1 | – | aqueous buffer | – | pH 7.4 | 25 °C | – | 928 µM |
| Cc1ccccc1CN1C(=O)C2=C(CCN(Cc3ccccc3)C2)N2CCN=C12 | shake flask | aqueous buffer | – | pH 1 | – | – | 62200 µg/mL |
| Cc1ccc(Oc2ccc(NC(=O)CNc3ccccc3N3CCCC3=O)cc2)cc1 | – | PBS | – | pH 7.4 | – | – | 9.1 µM |
| CC(=O)O[C@@H]1CC[C@@]2(C)[C@@H](CC[C@]3(C)[C@@H]2C(=O)C=C2[C@@H]4[C@@H](C)[C@H](C)CC[C@]4(C)CC[C@]23C)[C@@]1(C)C(=O)O | – | PBS | – | pH 7.4 | – | – | 6.45 µg/mL |
| COc1cc(NC(=O)Cn2cc(Cl)c3ccc(-c4cnn(C)c4)cc32)cc(OC)c1OC | – | PBS | – | pH 7.4 | – | – | < 2.7 µM |
| CC(C)(C(=O)O)[C@@H](NC(=O)Cc1cccc(I)c1)c1ccc2oc(=O)[nH]c2c1 | – | aqueous buffer | – | pH 6.8 | – | – | > 700 µM |
| COc1cnc(Nc2cnnc3ccc(-c4ccc(N5CCN(C)CC5)cc4)cc23)nc1 | – | aqueous buffer | – | pH 7.4 | 25 °C | – | 26 µM |
| c1cc(-c2ccc3ncnc(NC4CCOCC4)c3c2)cc(N2CCOCC2)c1 | – | aqueous buffer | – | pH 7.4 | 25 °C | – | 202 µM |
| COc1ncccc1Cn1nc(-c2ccc(CO)o2)c2ccccc21 | – | aqueous buffer | 6 h | pH 7.4 | – | – | > 33 µg/mL |
| O=c1c2c(F)cc(Cl)cc2[nH]c2cccc(Oc3ccc(OC(F)(F)F)cc3)c12 | absorbance | aqueous buffer | 90 min | pH 7.4 | – | – | 32.3 µM |
| OCc1ccc(-c2nn(Cc3ccncc3)c3cccnc23)o1 | – | aqueous buffer | 6 h | pH 7.4 | – | – | > 30 µg/mL |
| CCOc1ccc(Nc2c3c(nc4ccccc24)CCC3)cc1 | nephelometry | aqueous buffer | 30 min | pH 6.5 | – | – | 12.5 to 25 µg/mL |
| Cc1ccc(N(C)c2ccc(NC(=O)CN(C)c3cccnc3N3CCCC3=O)cc2)cc1 | – | PBS | – | pH 7.4 | – | – | 16 µM |
| NCc1ccc(-c2nn(Cc3ccccn3)c3cccnc23)o1 | – | aqueous buffer | 6 h | pH 7.4 | – | – | > 30 µg/mL |
| O=C([O-])CN1CCNCCN(CC(=O)[O-])CCNCC1.[Mn+2] | – | water | – | – | – | – | 470000 µg/mL |
| CCOC(=O)C1=C(CN2CCOCC2)NC(c2nccs2)=NC1c1ccc(F)cc1Br (centres unmarked) | HPLC | aqueous buffer | – | pH 2 | – | – | 183 µg/mL |
| Cn1cc(Nc2ncnc3ccc(-c4cccc(N5CCOCC5)c4)cc23)cn1 | – | aqueous buffer | – | pH 7.4 | 25 °C | – | 1.5 µM |
| CNS(=O)(=O)c1ccc(Nc2ncc(C(F)(F)F)c([C@H]3CC[C@](C)(O)CC3)n2)c(C)c1 | – | FaSSIF | 2 h | – | – | – | 14 µM |
| Clc1cccc(Nc2ncnc3ccc(-c4cccc(N5CCOCC5)c4)cc23)c1 | – | aqueous buffer | – | pH 7.4 | 25 °C | – | 12 µM |
| O=C(O)Cc1ccccc1Nc1c(Cl)cccc1Cl | – | FeSSIF | – | – | – | – | 303 µM |
| C[C@H]1CN(c2cccc(-c3ccc4ncnc(Nc5ncco5)c4c3)c2)CCO1 | – | aqueous buffer | – | pH 7.4 | 25 °C | – | 6 µM |
| CN1CCN(c2ccc(-c3ccc4nncc(Nc5ccc(OC(F)(F)F)cc5)c4c3)cc2)CC1 | – | aqueous buffer | – | pH 7.4 | 25 °C | – | 2.5 µM |
